Assay results as given in the EternaBench riboswitch data.

System: MS2 coat protein
Assay: apparent Kd, MS2 coat protein; higher = weaker binding; RNA-MaP array; FMN 200 µM where present
In short: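 Designs were transcribed by stalled E. coli RNA polymerase on Illumina sequencing-chip clusters. They were titrated with SNAP-549-labelled MS2 coat protein from 0.7 or 1.5 nM, doubling to 3 µM, without and then with constant ligand. Buffer: 100 mM Tris-HCl pH 7.5, 80 mM KCl, 4 mM MgCl2, BSA, DTT, yeast tRNA, Tween-20. Green signal was normalised to red-channel RNA signal and control-cluster median Fmax. Apparent Kd is the median of filtered per-cluster binding-curve fits.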

[1] = designed as: ON switch for flavin mononucleotide, no ligand
[2] = ligand present: flavin mononucleotide, designed as: ON switch for flavin mononucleotide
[3] = designed as: OFF switch for flavin mononucleotide, no ligand
[4] = ligand present: flavin mononucleotide, designed as: OFF switch for flavin mononucleotide

Sequence	apparent Kd [1] [nM]	apparent Kd [2] [nM]	apparent Kd [3] [nM]	apparent Kd [4] [nM]
CUAUUGGUAACAGGAUAUAUGAGUCCUACAUGAGGAUCACCCAUGUAGGUGAUCUAACGAGAUUAGUAGAAGGGUUACCAAUAG	16.9	8.34	–	–
GCUGCGCGAGGAUAUGCGGUUUGCGCUGUGGCCCGUGGCGUACAUGAGGAUCACCCAUGUAGAAGGCGUGUGGG	–	–	22.9	23.3
AUUUAGUGAGGAUAUGUGGCUUCGAUCGUGAGAUCGAGGCUACAGAAGGCACAUGAGGAUCACCCAUGUUCCUU	–	–	13.2	55.9
AAGCUGUCAGGAUAUCGUUAAUUUAGUUGUUUGUAUUAGUUCGAGAAGGGACAUGAGGAUCACCCAUGUAUAUA	–	–	37.8	76.8
GCUUCGGCUGUGAGGAUAUGGCUUCGGAAAUGAAGUUAGAAGGCACAUGAGGAUCACCCAUGUAAGGUUGAAGU	–	–	21.7	17.8
UAUUAGAUCCGAGGAUAUCCUUUUUUCUUACAUGAGGAUCACCCAUGUAAAGGGAUUGAGUUGUAGGAGAAGGCGGAUUUAGUU	33.4	15.1	–	–
GGAUAGGACAGAGGAUAUACGGAUAGGAUCUACUAUCUUCCUUAAAUAACAUGAGGAUCACCCAUGUAGAAGGCUGUCCUAUCG	–	–	18.6	67.9
CUGUUACGUGUAGGAUAUGCAUAUUCCCAUUAUGCAGAAGGACAUGAGGAUCACCCAUGUAUGUUAUUAUCAUGUGUUACAUGC	–	–	34.6	153
ACGGAACAUGAGGAUCACCCAUGUAUCUGAGAUAUGGUCUCGCAGGAUAUUCAGAGAAGCCAAUCGGAGAAGGGUGACACCAAA	36.6	19.6	–	–
AGACGACAACAUGAGGAUCACCCAUGUUCUAGUUUAGAGUCGCAGGAUAUGACUUCGAAGCUUAGUCAGAAGGGUGAAUUCACA	37.8	51	–	–
AAGGAUCGAGGAUAUACAUAGAUACAGAUACAUGUAGACCUACAUGAGGAUCACCCAUGUAGAAGGCGAUCAUA	–	–	18.8	33.7
GAAUAUUCGUUGUACAUGAGGAUCACCCAUGUGACUUGACAUGAGGAUAUGGAUUCUAAUUGGAUCCAGAAGGCAUGAAUAUUC	122	31.5	–	–
UGGUACUAGGGAGGAUAUGGGAAGAUACAUGAGGAUCACCCAUGUUUAAGAAUGCCGAGAGGCAACUAGAAGGCACUAGUACCU	1100	156	–	–
AACUUGUCAGGAUAUCUUACAUUUGCAUCAUAGUUACCAUUGGAGAAGGGACAUGAGGAUCACCCAUGUUUGGU	–	–	41.3	39.3
AUCAGCUCGUCAGGAUAUACGUCACUGCGUCAGCAGUGUGGUAAGAUCACAUGAGGAUCACCCAUGUAGAAGGGAAGAGCUGAU	–	–	15.1	232
CGAUGACAAAGUCAUCGAUUACGAACAUGAGGAUCACCCAUGUAGGAUAUGCUACUCAAAGAGUAGCAGAAGGACAUGUGUCUU	–	–	35.6	155
AUUACAAUUGUAUACAUGAGGAUCACCCAUGUUAUAAGUCAUGAGGAUAUGGUAUUGUAGUUAUUCCAGAAGGCAUAUAGCUAA	14.3	9.2	–	–
GGUGCGAUGUAGAAGGCAGAUCUGAUUCAGAUCUGAGGAUAUACAUGAGGAUCACCCAUGUUACGCACCAGCACGAGAGUGCAA	–	–	6.18	11.1
CGGUGACUGGUGAGGAUAUCGUGUUCGAAAGAACGUGAGAAGGCACAUGAGGAUCACCCAUGUGAUCCUCAUCG	–	–	26.1	163
UGGUACAUGGGAGGAUAUCAUGUAGACACAUGAGGAUCACCCAUGUCGAUGGAGACAUCGGAGAUUGAGAAGGCCCAUGUACCU	226	8.3	–	–
GGACCGUGCAGAGUUGGCGGUCGGCAGGAUAUGACAUGAGGAUCACCCAUGUGAACUCCAUUGGGUCAGAAGGGCCACGACACA	–	–	17.6	78
GGAUAGGACAGAGGAUAUACGUGCUAGGGAUACUAGCAAAAUUUCCUCACAUGAGGAUCACCCAUGUAGAAGGCUGUCCUAUCG	–	–	16.1	416
AGUAAGAUGCAGAAGGUGUCAGCGAGAGCUGCGACAUGAGGAUCACCCAUGUGUCGGUGACGACGCAAGGAUAUGCAUCUUACA	138	56.6	–	–
CCCACGCAUGAGAAGGGACAGGCGUGCAAUUCGACAUGAGGAUCACCCAUGUCAGGAUAUCAGUUAAGGUGGGCAGAACCAAUG	–	–	16.9	76.7
GUCCUACAUGAGGAUCACCCAUGUGAGGAUAUGGUUUCGCUGGCCGUAGCCAGUGGAACCAGAAGGCGCGUGAU	–	–	65.3	73.4
GAAAAGUAAGGAUAUGCACACAGUGAGGAAACUCACUGUGUGCAGAAGGUACAUGAGGAUCACCCAUGUUUCUC	–	–	38.1	187
AUACAUGAGGAUCACCCAUGUUACAUGGGCUAGUUUUAACGUAGAAGGAUGUUAUUAUUAUUAGCAUAGGAUAUACAAUUUGAA	–	–	274	248
